Results taken from ChEMBL document CHEMBL3102784, “Salicylanilide diethyl phosphates: synthesis, antimicrobial activity and cytotoxicity” (Bioorg Med Chem, 2014).
In brackets after ≈: the same amount, converted by molar mass. Activity calls are given as the source filed them. The rule behind the calls is not given here.

What was measured:
[1] = system: Mycobacterium kansasii; assay: Antimycobacterial activity against Mycobacterium kansasii My 235/80 after 21 days; format: functional; conditions: My 235/80, 504 h
In short: (§1)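 Micromethod MIC in Šula's semisynthetic medium at 37 °C. Compounds added in DMSO at 1000 down to 0.032 µmol/L. Isoniazid standard in sterile water at 0.5–250 µmol/L. Inocula: H37Rv 10^3, M. avium 10^5, M. kansasii 10^4. Read at 14 and 21 d, plus 7 d for M. kansasii.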

[2] = system: Mycobacterium kansasii; assay: Antimycobacterial activity against Mycobacterium kansasii 6509/96 after 14 days; format: functional; conditions: 6509/96, 336 h; in short: as §1
[3] = system: Escherichia coli; assay: Antibacterial activity against Escherichia coli CCM 4517 at 500 micromol/L after 24 to 48 hrs by broth microdilution method; format: functional, organism-based
In short: (§2)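 Broth microdilution in Mueller–Hinton broth, compounds dissolved in DMSO, tested over a dilution series from 500 downward. MIC taken as ≥95% growth reduction (IC95) versus drug-free control. Benzylpenicillin comparator. Readings at 24 and 48 h.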

[4] = system: Aspergillus fumigatus; assay: Antifungal activity against Aspergillus fumigatus 231 after 48 hrs by broth microdilution method; format: functional; conditions: Aspergillus fumigatus, 231, 48 h
In short: (§3)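 Broth microdilution in RPMI 1640 with glutamine, fluconazole as reference. For yeasts, MIC is ≥80% growth reduction (IC80) versus control. For filamentous fungi, the value is expressed as IC50. Readings at 24 and 48 h.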

[5] = system: Mycobacterium kansasii; assay: Antimycobacterial activity against Mycobacterium kansasii My 235/80 after 14 days; format: functional; conditions: My 235/80, 336 h; in short: as §1
[6] = system: Pichia kudriavzevii; assay: Antifungal activity against Candida krusei E28 after 48 hrs by broth microdilution method; format: functional; conditions: E28, 48 h; in short: as §3
[7] = system: Mycobacterium avium; assay: Antimycobacterial activity against isoniazid, rifampicin, ethambutol and ofloxacin-resistant Mycobacterium avium My 330/88 after 14 days; format: functional; conditions: My 330/88, 336 h; in short: as §1
[8] = system: Mycobacterium kansasii; assay: Antimycobacterial activity against Mycobacterium kansasii 6509/96 after 7 days; format: functional; conditions: 6509/96, 168 h; in short: as §1
[9] = system: Pseudomonas aeruginosa; assay: Antibacterial activity against Pseudomonas aeruginosa CCM 1961 at 500 micromol/L after 24 to 48 hrs by broth microdilution method; format: functional, organism-based; in short: as §2
[10] = system: Trichophyton mentagrophytes; assay: Antifungal activity against Trichophyton mentagrophytes 445 after 72 hrs by broth microdilution method; format: functional; conditions: Trichophyton mentagrophytes, 445, 72 h
In short: (§4)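 Filamentous dermatophyte tested by broth microdilution in RPMI 1640 with glutamine, fluconazole as reference. Value expressed as IC50 relative to growth control. Read at 72 and 120 h.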

[11] = system: Staphylococcus epidermidis; assay: Antibacterial activity against Staphylococcus epidermidis H 6966/08 after 24 hrs by broth microdilution method; format: functional; conditions: H 6966/08, 24 h; in short: as §2
[12] = system: Mycobacterium avium; assay: Antimycobacterial activity against isoniazid, rifampicin, ethambutol and ofloxacin-resistant Mycobacterium avium My 330/88 after 21 days; format: functional; conditions: My 330/88, 504 h; in short: as §1
[13] = system: Pichia kudriavzevii; assay: Antifungal activity against Candida krusei E28 after 24 hrs by broth microdilution method; format: functional; conditions: E28, 24 h; in short: as §3
[14] = system: Aspergillus fumigatus; assay: Antifungal activity against Aspergillus fumigatus 231 after 24 hrs by broth microdilution method; format: functional; conditions: Aspergillus fumigatus, 231, 24 h; in short: as §3
[15] = system: Trichosporon asahii; assay: Antifungal activity against Trichosporon asahii 1188 after 48 hrs by broth microdilution method; format: functional; conditions: Trichosporon asahii, 1188, 48 h; in short: as §3
[16] = system: Mycobacterium kansasii; assay: Antimycobacterial activity against Mycobacterium kansasii 6509/96 after 21 days; format: functional; conditions: 6509/96, 504 h; in short: as §1
[17] = system: Klebsiella pneumoniae; assay: Antibacterial activity against ESBL-positive Klebsiella pneumoniae J 14368/08 at 500 micromol/L after 24 to 48 hrs by broth microdilution method; format: functional, organism-based; in short: as §2
[18] = system: Trichosporon asahii; assay: Antifungal activity against Trichosporon asahii 1188 after 24 hrs by broth microdilution method; format: functional; conditions: Trichosporon asahii, 1188, 24 h; in short: as §3
[19] = system: Staphylococcus aureus; assay: Antibacterial activity against methicillin-resistant Staphylococcus aureus H 5996/08 after 48 hrs by broth microdilution method; format: functional; conditions: H 5996/08, 48 h; in short: as §2
[20] = system: Mycobacterium tuberculosis; assay: Antimycobacterial activity against Mycobacterium tuberculosis H37Rv My 331/88 after 21 days; format: functional; conditions: H37Rv My 331/88, 504 h; in short: as §1
[21] = system: Mycobacterium tuberculosis; assay: Antimycobacterial activity against Mycobacterium tuberculosis H37Rv My 331/88 after 14 days; format: functional; conditions: H37Rv My 331/88, 336 h; in short: as §1
[22] = system: Lichtheimia corymbifera; assay: Antifungal activity against Absidia corymbifera 272 after 24 hrs by broth microdilution method; format: functional; conditions: Lichtheimia corymbifera, 272, 24 h; in short: as §3
[23] = system: Candida tropicalis; assay: Antifungal activity against Candida tropicalis 156 at 500 micromol/L after 24 to 48 hrs by broth microdilution method; format: functional, organism-based; in short: as §3
[24] = system: Staphylococcus aureus; assay: Antibacterial activity against Staphylococcus aureus CCM 4516/08 after 24 hrs by broth microdilution method; format: functional; conditions: CCM 4516/08, 24 h; in short: as §2
[25] = system: Lichtheimia corymbifera; assay: Antifungal activity against Absidia corymbifera 272 after 48 hrs by broth microdilution method; format: functional; conditions: Lichtheimia corymbifera, 272, 48 h; in short: as §3
[26] = system: Staphylococcus epidermidis; assay: Antibacterial activity against Staphylococcus epidermidis H 6966/08 after 48 hrs by broth microdilution method; format: functional; conditions: H 6966/08, 48 h; in short: as §2
[27] = system: HepG2; assay: Cytotoxicity against human HepG2 cells after 24 hrs by CellTiter assay; format: cell-based; conditions: HepG2, 24 h
In short: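 HepG2 cells (passage 27–33) in MEM with 10% FBS, L-glutamine and NEAA, seeded at 1×10^4 per well. Treated next day with compounds at 0.1–100 µM (or 0.1–25 µmol/L), triplicates, <1% DMSO, for 24 h at 37 °C, 5% CO2. MTS reagent added for 2 h, absorbance read at 490 nm. IC50 taken against untreated (100%) and 10% DMSO (0%) controls.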

[28] = system: Enterococcus sp.; assay: Antibacterial activity against Enterococcus sp. J 14365/08 at 500 micromol/L after 24 to 48 hrs by broth microdilution method; format: functional, organism-based; in short: as §2
[29] = system: Klebsiella pneumoniae; assay: Antibacterial activity against Klebsiella pneumoniae D 11750/08 at 500 micromol/L after 24 to 48 hrs by broth microdilution method; format: functional, organism-based; in short: as §2
[30] = system: Mycobacterium kansasii; assay: Antimycobacterial activity against Mycobacterium kansasii My 235/80 after 7 days; format: functional; conditions: My 235/80, 168 h; in short: as §1
[31] = system: Staphylococcus aureus; assay: Antibacterial activity against methicillin-resistant Staphylococcus aureus H 5996/08 after 24 hrs by broth microdilution method; format: functional; conditions: H 5996/08, 24 h; in short: as §2
[32] = system: Nakaseomyces glabratus; assay: Antifungal activity against Candida glabrata 20/I at 500 micromol/L after 24 to 48 hrs by broth microdilution method; format: functional, organism-based; in short: as §3
[33] = system: Trichophyton mentagrophytes; assay: Antifungal activity against Trichophyton mentagrophytes 445 after 120 hrs by broth microdilution method; format: functional; conditions: Trichophyton mentagrophytes, 445, 120 h; in short: as §4
[34] = system: Candida albicans; assay: Antifungal activity against Candida albicans ATCC 44859 after 24 hrs by broth microdilution method; format: functional; conditions: ATCC 44859, 24 h; in short: as §3
[35] = system: Candida albicans; assay: Antifungal activity against Candida albicans ATCC 44859 after 48 hrs by broth microdilution method; format: functional; conditions: ATCC 44859, 48 h; in short: as §3
[36] = system: Staphylococcus aureus; assay: Antibacterial activity against Staphylococcus aureus CCM 4516/08 after 48 hrs by broth microdilution method; format: functional; conditions: CCM 4516/08, 48 h; in short: as §2

SMILES | MIC [1] [µM] | MIC [2] [µM] | Activity [3] | MIC50 [4] [µM] | MIC [5] [µM] | MIC80 [6] [µM] | MIC [7] [µM] | MIC [8] [µM] | Activity [9] | MIC50 [10] [µM] | MIC95 [11] [µM] | MIC [12] [µM] | MIC80 [13] [µM] | MIC50 [14] [µM] | MIC80 [15] [µM] | MIC [16] [µM] | Activity [17] | MIC80 [18] [µM] | MIC95 [19] [µM] | MIC [20] [µM] | also measured
CCOP(=O)(OCC)Oc1cc(Cl)ccc1C(=O)Nc1cccc(Br)c1 | 8 (≈ 3.7 µg/mL) | 8 (≈ 3.7 µg/mL) | inactive | > 500 | 8 (≈ 3.7 µg/mL) | > 500 | 16 (≈ 7.4 µg/mL) | 8 (≈ 3.7 µg/mL) | inactive | > 500 | 125 (≈ 57.8 µg/mL) | 16 (≈ 7.4 µg/mL) | > 500 | > 500 | > 500 | 8 (≈ 3.7 µg/mL) | inactive | > 500 | 500 (≈ 231 µg/mL) | 4 (≈ 1.85 µg/mL) | MIC [21]: 4 µM (≈ 1.85 µg/mL); MIC50 [22]: > 500 µM; Activity [23]: inactive; MIC95 [24]: 125 µM (≈ 57.8 µg/mL); MIC50 [25]: > 500 µM; MIC95 [26]: 250 µM (≈ 116 µg/mL); IC50 [27]: 8.07 µM; Activity [28]: inactive; Activity [29]: inactive; MIC [30]: 4 µM (≈ 1.85 µg/mL); MIC95 [31]: 250 µM (≈ 116 µg/mL); Activity [32]: inactive; MIC50 [33]: > 500 µM; MIC80 [34]: > 500 µM; MIC80 [35]: > 500 µM; MIC95 [36]: 500 µM (≈ 231 µg/mL)
CCOP(=O)(OCC)Oc1cc(Cl)ccc1C(=O)Nc1ccc(Cl)c(Cl)c1 | 4 (≈ 1.81 µg/mL) | 4 (≈ 1.81 µg/mL) | inactive | > 500 | 4 (≈ 1.81 µg/mL) | > 500 | 16 (≈ 7.24 µg/mL) | 4 (≈ 1.81 µg/mL) | inactive | 7.81 (≈ 3.54 µg/mL) | 250 (≈ 113 µg/mL) | 16 (≈ 7.24 µg/mL) | > 500 | > 500 | > 500 | 4 (≈ 1.81 µg/mL) | inactive | > 500 | > 500 | 4 (≈ 1.81 µg/mL) | MIC [21]: 4 µM (≈ 1.81 µg/mL); MIC50 [22]: > 500 µM; Activity [23]: inactive; MIC95 [24]: 500 µM (≈ 226 µg/mL); MIC50 [25]: > 500 µM; MIC95 [26]: > 500 µM; IC50 [27]: 1.92 µM; Activity [28]: inactive; Activity [29]: inactive; MIC [30]: 2 µM (≈ 0.905 µg/mL); MIC95 [31]: 500 µM (≈ 226 µg/mL); Activity [32]: inactive; MIC50 [33]: 7.81 µM (≈ 3.54 µg/mL); MIC80 [34]: > 500 µM; MIC80 [35]: > 500 µM; MIC95 [36]: > 500 µM
